In ChEMBL document CHEMBL4118097, “Selective Inhibitors of Dual Leucine Zipper Kinase (DLK, MAP3K12) with Activity in a Model of Alzheimer's Disease” (J Med Chem, 2017):

What was measured:
[1] = molecular target: Myotonin-protein kinase (Homo sapiens) (UniProt Q09013); assay: Inhibition of full length recombinant human DMPK expressed in baculovirus expression system at 1 uM by FRET assay relative to control
[2] = molecular target: CDK2/Cyclin A2 (Homo sapiens) (UniProt P24941+P20248); assay: Inhibition of recombinant full length His-tagged human CDK2/CyclinA expressed in baculovirus expression system at 1 uM by FRET assay relative to control
[3] = molecular target: Activin receptor type-1 (Homo sapiens) (UniProt Q04771); assay: Inhibition of recombinant GST-tagged human ALK2 catalytic domain (147 to end residues) at 1 uM by FRET assay relative to control
[4] = molecular target: Tyrosine-protein kinase Lck (Homo sapiens) (UniProt P06239); assay: Inhibition of recombinant full length His-tagged human Lck expressed in baculovirus at 1 uM by FRET assay relative to control
Tyrosine-protein kinase Lck (Homo sapiens), sequence (P06239 2-509 limits assumed): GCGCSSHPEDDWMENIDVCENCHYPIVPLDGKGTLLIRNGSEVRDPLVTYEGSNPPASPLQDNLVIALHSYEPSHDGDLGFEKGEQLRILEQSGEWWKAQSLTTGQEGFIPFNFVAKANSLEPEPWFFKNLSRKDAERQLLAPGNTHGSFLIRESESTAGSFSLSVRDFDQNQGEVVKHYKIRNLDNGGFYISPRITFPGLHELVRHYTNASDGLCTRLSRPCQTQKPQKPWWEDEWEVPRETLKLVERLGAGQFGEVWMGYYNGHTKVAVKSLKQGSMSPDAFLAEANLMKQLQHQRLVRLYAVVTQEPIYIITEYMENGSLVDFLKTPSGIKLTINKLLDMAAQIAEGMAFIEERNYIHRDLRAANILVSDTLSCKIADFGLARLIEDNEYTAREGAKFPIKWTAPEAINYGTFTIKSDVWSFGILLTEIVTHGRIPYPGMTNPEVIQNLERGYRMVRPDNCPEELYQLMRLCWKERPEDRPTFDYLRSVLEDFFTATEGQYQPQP

[5] = molecular target: Tyrosine-protein kinase JAK2 (Homo sapiens) (UniProt O60674); assay: Inhibition of recombinant GST-tagged human JAK2 catalytic domain (809 to 1153 residues) expressed in baculovirus expression system at 1 uM by FRET relative to control
Tyrosine-protein kinase JAK2 (Homo sapiens), sequence (O60674 whole entry, the tested form may be a part): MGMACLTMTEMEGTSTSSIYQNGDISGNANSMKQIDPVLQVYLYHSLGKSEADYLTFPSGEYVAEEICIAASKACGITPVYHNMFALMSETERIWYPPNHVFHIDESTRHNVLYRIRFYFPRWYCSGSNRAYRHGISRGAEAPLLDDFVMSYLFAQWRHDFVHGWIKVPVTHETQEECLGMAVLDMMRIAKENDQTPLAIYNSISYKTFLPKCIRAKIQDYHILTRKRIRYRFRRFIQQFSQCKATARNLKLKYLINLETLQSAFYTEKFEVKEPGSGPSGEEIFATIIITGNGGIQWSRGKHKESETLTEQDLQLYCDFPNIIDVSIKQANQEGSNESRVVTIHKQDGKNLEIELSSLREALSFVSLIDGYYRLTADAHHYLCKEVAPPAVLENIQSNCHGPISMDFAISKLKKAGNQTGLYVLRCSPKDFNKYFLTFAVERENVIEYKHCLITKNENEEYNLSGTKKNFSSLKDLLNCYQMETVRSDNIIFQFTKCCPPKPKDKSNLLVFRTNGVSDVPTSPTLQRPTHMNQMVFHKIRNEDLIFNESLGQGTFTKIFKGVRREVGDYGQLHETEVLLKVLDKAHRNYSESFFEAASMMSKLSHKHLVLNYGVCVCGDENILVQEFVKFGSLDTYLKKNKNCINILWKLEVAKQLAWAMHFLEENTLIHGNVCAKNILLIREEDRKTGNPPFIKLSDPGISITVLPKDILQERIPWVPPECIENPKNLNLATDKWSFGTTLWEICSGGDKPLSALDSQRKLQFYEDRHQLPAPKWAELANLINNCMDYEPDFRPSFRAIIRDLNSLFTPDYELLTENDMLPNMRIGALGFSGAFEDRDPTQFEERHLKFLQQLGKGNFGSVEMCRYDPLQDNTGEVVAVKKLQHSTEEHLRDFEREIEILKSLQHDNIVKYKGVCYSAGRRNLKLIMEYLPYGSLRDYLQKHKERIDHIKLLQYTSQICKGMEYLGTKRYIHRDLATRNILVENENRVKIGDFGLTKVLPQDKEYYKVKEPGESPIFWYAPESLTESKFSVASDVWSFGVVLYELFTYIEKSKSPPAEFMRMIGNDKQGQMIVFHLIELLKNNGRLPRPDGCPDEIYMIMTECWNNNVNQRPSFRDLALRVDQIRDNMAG
Summary of the method: (§1)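 Single-point screen at 1 μM compound in a 220-kinase panel run by Life Technologies (SelectScreen). Z′-LYTE format: phosphorylation of a labeled peptide substrate read by FRET. Values are reported as percent inhibition.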

[6] = molecular target: Homeodomain-interacting protein kinase 1 (Homo sapiens) (UniProt Q86Z02); assay: Inhibition of recombinant GST-tagged human HIPK1 catalytic domain expressed in baculovirus expression system at 1 uM by FRET relative to control; summary of the method: as §1
Homeodomain-interacting protein kinase 1 (Homo sapiens), sequence (Q86Z02 whole entry, looked up, the tested form may be a part): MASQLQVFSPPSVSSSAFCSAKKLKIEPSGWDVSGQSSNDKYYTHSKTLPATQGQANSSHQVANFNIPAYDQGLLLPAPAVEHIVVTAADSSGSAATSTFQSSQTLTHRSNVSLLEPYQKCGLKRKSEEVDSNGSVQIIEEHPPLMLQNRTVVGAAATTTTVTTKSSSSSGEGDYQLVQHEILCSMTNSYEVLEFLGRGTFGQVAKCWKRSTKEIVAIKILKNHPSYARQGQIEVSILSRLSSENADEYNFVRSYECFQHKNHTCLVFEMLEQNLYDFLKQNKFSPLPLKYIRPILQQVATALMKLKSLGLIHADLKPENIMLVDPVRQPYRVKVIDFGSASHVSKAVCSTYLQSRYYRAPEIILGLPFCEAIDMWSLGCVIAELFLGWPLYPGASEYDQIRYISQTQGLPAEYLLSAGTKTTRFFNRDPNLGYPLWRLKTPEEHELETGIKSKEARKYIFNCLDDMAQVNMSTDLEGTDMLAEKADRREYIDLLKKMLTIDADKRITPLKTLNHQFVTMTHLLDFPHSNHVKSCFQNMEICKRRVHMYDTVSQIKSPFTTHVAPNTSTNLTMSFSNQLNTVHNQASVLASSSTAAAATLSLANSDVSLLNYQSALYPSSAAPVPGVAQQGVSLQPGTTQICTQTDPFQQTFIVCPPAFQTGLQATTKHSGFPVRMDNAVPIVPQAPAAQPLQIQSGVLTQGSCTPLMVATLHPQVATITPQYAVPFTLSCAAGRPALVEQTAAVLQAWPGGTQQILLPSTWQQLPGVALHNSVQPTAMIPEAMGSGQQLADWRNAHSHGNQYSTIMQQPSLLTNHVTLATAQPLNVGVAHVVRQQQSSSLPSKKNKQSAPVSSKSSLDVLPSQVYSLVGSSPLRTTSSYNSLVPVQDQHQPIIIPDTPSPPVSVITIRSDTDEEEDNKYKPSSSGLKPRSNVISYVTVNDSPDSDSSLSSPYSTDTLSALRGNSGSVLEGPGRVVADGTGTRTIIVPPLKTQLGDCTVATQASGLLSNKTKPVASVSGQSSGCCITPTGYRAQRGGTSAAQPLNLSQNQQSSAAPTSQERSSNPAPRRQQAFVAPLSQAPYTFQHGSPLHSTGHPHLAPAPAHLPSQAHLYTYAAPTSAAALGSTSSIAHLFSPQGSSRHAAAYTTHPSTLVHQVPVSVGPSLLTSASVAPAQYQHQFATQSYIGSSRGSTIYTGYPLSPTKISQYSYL

[7] = molecular target: Glycogen synthase kinase-3 alpha (Homo sapiens) (UniProt P49840); assay: Inhibition of GSK3alpha (unknown origin) at 1 uM by FRET relative to control
[8] = molecular target: Tyrosine-protein kinase FRK (Homo sapiens) (UniProt P42685); assay: Inhibition of recombinant full length GST-tagged human FRK cytoplasmoic domain expressed in baculovirus expression system at 1 uM by FRET assay relative to control
Summary of the method: (§2)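 Single-concentration screen at 1 μM in Life Technologies SelectScreen, across a 220-kinase panel. Z′-LYTE format measures phosphorylation of a labeled peptide by FRET. Results are reported as percent inhibition.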

[9] = molecular target: Ephrin type-A receptor 1 (Homo sapiens) (UniProt P21709); assay: Inhibition of recombinant GST-tagged human EphA1 cytoplasmic domain expressed in baculovirus expression system at 1 uM by FRET assay relative to control; summary of the method: as §1
[10] = molecular target: 3-phosphoinositide-dependent protein kinase 1 (Homo sapiens) (UniProt O15530); assay: Inhibition of recombinant full length His-tagged human PDK1 expressed in baculovirus expression system at 1 uM by FRET assay relative to control
[11] = molecular target: Mitogen-activated protein kinase 13 (Homo sapiens) (UniProt O15264); assay: Inhibition of recombinant full length His-tagged human p38delta expressed in baculovirus expression system at 1 uM by FRET assay relative to control
[12] = molecular target: Myosin light chain kinase (Homo sapiens) (UniProt Q32MK0); assay: Inhibition of recombinant human full length N-terminal GST-tagged caMLCK expressed in baculovirus expression system at 1 uM by FRET assay relative to control
Myosin light chain kinase (Homo sapiens), sequence (Q32MK0 whole entry): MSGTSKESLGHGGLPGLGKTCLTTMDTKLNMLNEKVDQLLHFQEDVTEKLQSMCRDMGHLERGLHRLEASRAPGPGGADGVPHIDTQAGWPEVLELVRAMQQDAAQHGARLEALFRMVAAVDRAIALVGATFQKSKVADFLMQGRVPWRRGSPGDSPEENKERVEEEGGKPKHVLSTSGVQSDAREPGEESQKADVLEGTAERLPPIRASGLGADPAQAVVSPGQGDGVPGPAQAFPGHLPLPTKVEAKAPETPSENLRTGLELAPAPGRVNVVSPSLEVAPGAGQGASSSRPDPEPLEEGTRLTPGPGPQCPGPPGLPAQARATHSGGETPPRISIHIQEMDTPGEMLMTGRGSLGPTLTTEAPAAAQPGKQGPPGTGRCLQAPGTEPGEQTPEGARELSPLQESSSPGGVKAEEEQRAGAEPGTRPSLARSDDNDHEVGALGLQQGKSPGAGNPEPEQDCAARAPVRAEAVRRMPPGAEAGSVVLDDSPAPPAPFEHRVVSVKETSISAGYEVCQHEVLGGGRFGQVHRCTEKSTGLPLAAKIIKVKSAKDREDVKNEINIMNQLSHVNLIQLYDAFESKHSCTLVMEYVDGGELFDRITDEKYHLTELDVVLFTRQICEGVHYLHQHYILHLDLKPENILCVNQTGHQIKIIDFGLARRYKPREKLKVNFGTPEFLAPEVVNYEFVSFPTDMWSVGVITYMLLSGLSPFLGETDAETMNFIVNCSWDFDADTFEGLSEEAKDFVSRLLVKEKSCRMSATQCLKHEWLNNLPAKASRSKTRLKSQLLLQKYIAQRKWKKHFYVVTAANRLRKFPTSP

[13] = molecular target: Tyrosine-protein kinase Yes (Homo sapiens) (UniProt P07947); assay: Inhibition of recombinant full length GST-tagged human Yes expressed in baculovirus expression system at 1 uM by FRET assay relative to control
Tyrosine-protein kinase Yes (Homo sapiens), sequence (P07947 2-543 limits assumed): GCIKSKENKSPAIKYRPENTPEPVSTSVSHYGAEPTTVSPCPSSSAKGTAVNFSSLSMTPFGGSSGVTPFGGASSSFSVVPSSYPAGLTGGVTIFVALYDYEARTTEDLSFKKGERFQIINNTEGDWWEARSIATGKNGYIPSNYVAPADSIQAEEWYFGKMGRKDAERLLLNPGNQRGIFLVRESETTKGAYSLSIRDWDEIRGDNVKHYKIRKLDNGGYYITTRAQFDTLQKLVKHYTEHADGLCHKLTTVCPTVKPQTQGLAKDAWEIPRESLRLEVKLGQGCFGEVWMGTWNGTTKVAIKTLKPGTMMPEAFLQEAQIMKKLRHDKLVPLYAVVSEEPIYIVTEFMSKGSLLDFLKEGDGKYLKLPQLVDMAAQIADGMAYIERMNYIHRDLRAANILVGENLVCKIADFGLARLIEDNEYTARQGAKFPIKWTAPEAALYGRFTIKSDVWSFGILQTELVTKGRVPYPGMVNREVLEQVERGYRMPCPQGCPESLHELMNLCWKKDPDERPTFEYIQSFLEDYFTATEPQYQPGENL

[14] = molecular target: Dual specificity protein kinase TTK (Homo sapiens) (UniProt P33981); assay: Inhibition of recombinant full length GST-tagged human TTK expressed in baculovirus expression system at 1 uM by FRET assay relative to control
[15] = molecular target: Tyrosine-protein kinase SYK (Homo sapiens) (UniProt P43405); assay: Inhibition of recombinant full length N-terminal GST-tagged human Syk cytoplasmic domain expressed in baculovirus expression system at 1 uM by FRET assay relative to control
[16] = molecular target: STE20-like serine/threonine-protein kinase (Homo sapiens) (UniProt Q9H2G2); assay: Inhibition of recombinant full length GST-tagged human SLK expressed in baculovirus expression system at 1 uM by FRET assay relative to control; summary of the method: as §2
[17] = molecular target: Tyrosine-protein kinase receptor TYRO3 (Homo sapiens) (UniProt Q06418); assay: Inhibition of recombinant full length GST-tagged human Rse cytoplasmic domain (451 to 890 residues) expressed in baculovirus expression system at 1 uM by FRET assay relative to control; summary of the method: as §2
Tyrosine-protein kinase receptor TYRO3 (Homo sapiens), sequence (Q06418 whole entry, the tested form may be a part): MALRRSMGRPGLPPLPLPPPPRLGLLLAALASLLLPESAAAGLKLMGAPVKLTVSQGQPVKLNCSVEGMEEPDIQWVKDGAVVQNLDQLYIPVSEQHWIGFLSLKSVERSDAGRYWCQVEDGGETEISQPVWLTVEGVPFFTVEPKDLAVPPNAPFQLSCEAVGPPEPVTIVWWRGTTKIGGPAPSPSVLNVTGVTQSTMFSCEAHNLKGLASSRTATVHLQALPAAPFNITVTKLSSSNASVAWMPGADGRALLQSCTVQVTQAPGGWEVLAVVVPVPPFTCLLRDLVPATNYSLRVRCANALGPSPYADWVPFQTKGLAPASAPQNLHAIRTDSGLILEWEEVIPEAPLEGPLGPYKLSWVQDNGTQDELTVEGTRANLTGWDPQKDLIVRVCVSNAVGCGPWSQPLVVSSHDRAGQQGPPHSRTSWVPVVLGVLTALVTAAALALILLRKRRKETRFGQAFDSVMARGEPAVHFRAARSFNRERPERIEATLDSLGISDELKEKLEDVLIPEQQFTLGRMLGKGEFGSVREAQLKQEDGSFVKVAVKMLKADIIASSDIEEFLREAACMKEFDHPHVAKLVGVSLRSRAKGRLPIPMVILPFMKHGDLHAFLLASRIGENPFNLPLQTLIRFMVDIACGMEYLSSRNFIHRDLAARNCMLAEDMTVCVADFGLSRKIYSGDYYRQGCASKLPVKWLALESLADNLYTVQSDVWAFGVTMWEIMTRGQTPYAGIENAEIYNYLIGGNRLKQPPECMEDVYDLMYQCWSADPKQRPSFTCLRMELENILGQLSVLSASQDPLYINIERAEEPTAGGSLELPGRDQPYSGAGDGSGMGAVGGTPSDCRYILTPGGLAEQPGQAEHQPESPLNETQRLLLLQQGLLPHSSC

[18] = molecular target: Serine/threonine-protein kinase PLK3 (Homo sapiens) (UniProt Q9H4B4); assay: Inhibition of GST-tagged human PLK3 catalytic domain expressed in baculovirus expression system at 1 uM by FRET assay relative to control
[19] = molecular target: D(2) dopamine receptor (Homo sapiens) (UniProt P14416); assay: Binding affinity to recombinant human D2 short dopamine receptor at 10 uM relative to control
Summary of the method: (§3)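 Broad radioligand-binding and enzyme screening panel covering 42 targets (biogenic amine and neuropeptide receptors, ion channels, neurotransmitter transporters, acetylcholinesterase). Single test concentration of 10 μM. Results expressed as binding relative to control, with a hit defined as >50% of control.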

[20] = molecular target: Nicotinic acetylcholine receptor alpha-1/beta-1/delta/epsilon (Homo sapiens) (UniProt P02708+P11230+Q07001+Q04844); assay: Binding affinity to (alpha1)2beta1deltaepsilon nAChR (unknown origin) receptor at 10 uM relative to control; format: protein-complex assay; summary of the method: as §3
Homo sapiens [21] = species: Homo sapiens; assay: Binding affinity to L-type calcium channel verapamil/phenylalkylamine binding site (unknown origin) receptor at 10 uM relative to control; summary of the method: as §3
Homo sapiens [22] = species: Homo sapiens; assay: Binding affinity to GABA-gated chloride channel (unknown origin) receptor at 10 uM relative to control; summary of the method: as §3
[23] = molecular target: Serine/threonine-protein kinase D1 (Homo sapiens) (UniProt Q15139); assay: Inhibition of PKD1 (unknown origin) at 1 uM by FRET assay relative to control

Structure (SMILES) | inhibition [1] | inhibition [2] | inhibition [3] | inhibition [4] | inhibition [5] | inhibition [6] | inhibition [7] | inhibition [8] | inhibition [9] | inhibition [10] | inhibition [11] | inhibition [12] | inhibition [13] | inhibition [14] | inhibition [15] | inhibition [16] | inhibition [17] | inhibition [18] | Activity [19] | Activity [20] | also measured
Nc1ncc(-c2cc([C@H]3[C@@H]4CN(C5COC5)C[C@@H]43)n(CC3CC3)n2)cc1C(F)(F)F | 58.5% | 4.3% | 25.8% | 36.1% | 20.4% | 3.8% | 0.8% | 19.7% | 30.8% | -2.7% | 3.8% | 1.3% | 29.8% | 11.2% | 30.6% | 4.8% | 11.3% | 0.6% | > 50% | > 50% | Activity (Homo sapiens [21]): > 50%; Activity (Homo sapiens [22]): > 50%; inhibition [23]: 10%
CC(C)n1nc(-c2cnc(N)c(OC(F)(F)F)c2)cc1[C@H]1[C@@H]2CN(C3COC3)C[C@@H]21 | 39.1% | 5.7% | 10.9% | 7.5% | 4.6% | 8.6% | 7.8% | 14.4% | 13.5% | 3.3% | 10.5% | 0.8% | 15.8% | 14.2% | 26.8% | 4.9% | 11.2% | -3.8% | > 50% | > 50% | Activity (Homo sapiens [21]): > 50%; Activity (Homo sapiens [22]): > 50%; inhibition [23]: 20%
